The results in this text go back to ChEMBL document CHEMBL1132378, “Allosteric modulation of the adenosine A(1) receptor. Synthesis and biological evaluation of novel 2-amino-3-benzoylthiophenes as allosteric enhancers of agonist binding” (J Med Chem, 1999).

In one test the target is T1, Adenosine receptor A1 (Rattus norvegicus, UniProt P25099).
T1 sequence (P25099 whole entry): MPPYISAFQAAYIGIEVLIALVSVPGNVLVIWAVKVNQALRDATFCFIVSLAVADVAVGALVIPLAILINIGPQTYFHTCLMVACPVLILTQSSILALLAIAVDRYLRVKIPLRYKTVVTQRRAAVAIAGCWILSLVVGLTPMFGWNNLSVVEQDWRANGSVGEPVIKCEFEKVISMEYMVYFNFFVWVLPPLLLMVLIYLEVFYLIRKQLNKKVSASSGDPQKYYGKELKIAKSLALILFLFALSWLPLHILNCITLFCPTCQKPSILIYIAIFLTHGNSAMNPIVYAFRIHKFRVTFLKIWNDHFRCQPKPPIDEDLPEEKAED
Nature of the test: Enhanced 0.5 nM [3H]CCPA dissociation from adenosine A1 receptor of rat brain cortex membranes compared to 100 uM CPA. The essentials: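 Rat brain cortex membranes (ADA-treated, 2 U/mL at 37 °C) preincubated 2.5 h with 0.5 nM [3H]CCPA. Dissociation then started with 100 μM CPA, with or without 10 μM test compound. Bound [3H]CCPA measured after 1 h. Percent decrease in dissociation scaled between control (0%) and 10 μM PD 81,723 as reference (100%); n = 3.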

Test [1] has as its target T2, Adenosine receptor A1 (Rattus norvegicus) (UniProt P25099).
T2 sequence (whole entry): T1 sequence (P25099 whole entry)
The experiment in a line: Enhancing activity at 10 uM PD 81,723 (100%) at Adenosine A1 receptor in rat brain cortex membranes. It counts as cell membranes. In outline:
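Rat brain cortex membranes (ADA-treated, 2 U/mL at 37 °C) preincubated 2.5 h with 0.5 nM [3H]CCPA. Dissociation then started with 100 μM CPA, with or without 10 μM test compound. Bound [3H]CCPA measured after 1 h.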

In test [2] the target is T2, Adenosine receptor A1 (Rattus norvegicus). Nature of the test: Antagonistic activity expressed as percent displacement of 0.4 nM of [3H]DPCPX from adenosine A1 receptors in rat brain cortex membranes at 10 uM. In kind it is functional, cell membranes. As to conditions: Membrane. In outline: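 Rat brain cortex membranes (ADA-treated, 2 U/mL at 37 °C before storage; 30 μg/mL) incubated 1 h at 25 °C in 50 mM Tris/HCl pH 7.4 with 0.4 nM [3H]DPCPX and 10 μM compound. Nonspecific binding defined by 10 μM CPA. Result is percent displacement of radioligand; n = 3–5.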

SMILES strings stand for the structures. pEC50: −log10 of the molar value.

A word on the pEC50: it is the EC50 on a negative log10 scale, so that one unit is a factor of ten. On to `Nc1sc2c(c1C(=O)c1ccc(C(F)(F)F)cc1)CCCC2`, for which, on Adenosine receptor A1, the pEC50 is 5.33. For the same molecule, in test [1], the Enhancement worked out at 131%. The molecule also returned an Antagonism in test [2] of 56.7%.
On to `Nc1sc2c(c1C(=O)c1ccc(Br)cc1)CCCC2`, for which, at Adenosine receptor A1, the pEC50 was 4.79. In addition, the Enhancement in test [1] was determined as 128%. The Antagonism in test [2] was 41.6%.
As to `Nc1sc2c(c1C(=O)c1ccccc1)CCCC2`, the Enhancement in test [1] is 47.2%. Besides, the Antagonism in test [2] worked out at 34.7%.
In the case of `Nc1sc2c(c1C(=O)c1ccc(Cl)c(Cl)c1)CCN(Cc1ccccc1)C2`, the pEC50 at Adenosine receptor A1 is 5.04. Besides, in test [1], the Enhancement stood at 174%. Further, in test [2], the Antagonism turned out to be 51%.
The like results for `Nc1sc2c(c1C(=O)c1ccccc1)CCN(Cc1cccc(Cl)c1)C2` were, in that order, 4.82, 106% and 80.1%.
As for `Nc1sc2c(c1C(=O)c1ccc(Cl)c(Cl)c1)CCCC2`, the negative logarithm of the EC50 (pEC50) at Adenosine receptor A1 was 5.21. Moreover, the Enhancement in test [1] worked out at 151%. In test [2], this molecule had an Antagonism of 34.7%.
Regarding `CCc1c(C)sc(N)c1C(=O)c1cccc(C(F)(F)F)c1`, the Enhancement in test [1] was 112%. In test [2], the Antagonism stood at 5.4%.
For the molecule `Nc1sc2c(c1C(=O)c1ccc(Cl)cc1)CCN(Cc1ccc(Cl)c(Cl)c1)C2`, the pEC50 on Adenosine receptor A1 was 4.49. Besides, in test [1], the Enhancement is 106%. This molecule displayed an Antagonism in test [2] of 45.7%.
For the molecule `Cc1sc(N)c(C(=O)c2ccc(Cl)cc2)c1C`, the Enhancement in test [1] stood at 93.5%. In addition, the Antagonism in test [2] was found to be 41%.
With `Nc1sc2c(c1C(=O)c1ccccc1Cl)CCCC2`, in test [1], the Enhancement was found to be 72.5%. Moreover, the Antagonism in test [2] worked out at 35.1%.
Regarding `Cc1ccc(C(=O)c2c(N)sc3c2CCCC3)cc1`, the pEC50 at Adenosine receptor A1 is 4.46. Further, the Enhancement in test [1] was determined as 137%. The same molecule registered an Antagonism in test [2] of 30.3%.
For `Nc1sc2c(c1C(=O)c1ccc([N+](=O)[O-])cc1)CCCC2`, the Enhancement in test [1] was 33.9%. For the same molecule, the Antagonism in test [2] is 19.5%.
Regarding `Nc1sc2c(c1C(=O)c1cccc(Cl)c1)CCCC2`, the pEC50 on Adenosine receptor A1 was 4.98. Also, in test [1], the Enhancement stood at 92.7%. The molecule also showed an Antagonism in test [2] of 50.6%.
For `Cc1sc(N)c(C(=O)c2cccc(C(F)(F)F)c2)c1C` the same measures were 4.83, 100% and 39.5%.
As for `Nc1sc2c(c1C(=O)c1cccc(I)c1)CCCC2`, the Enhancement in test [1] was found to be 113%. The Antagonism in test [2] worked out at 65.8%.
The like results for `Nc1sc2c(c1C(=O)c1ccccc1)CCN(Cc1ccc(Cl)c(Cl)c1)C2` were, in that order, 57% and 4%.
The like results for `COC(=O)c1ccc(C(=O)c2c(N)sc3c2CCCC3)cc1` were, in that order, 43.9% and 28.9%.
The like results for `Nc1sc2c(c1C(=O)c1ccccc1)CCN(Cc1ccccc1)C2` were, in that order, 52.8% and 67.1%.
Consider `Nc1sc2c(c1C(=O)c1ccccc1)CCN(C(=O)c1ccccc1)C2`, for which the Enhancement in test [1] was found to be 13.8%. In addition, in test [2], the Antagonism stood at 71.8%.
For `CCc1c(C)sc(N)c1C(=O)c1ccc(Cl)cc1` the same measures were 97.2% and 19.8%.
The like results for `Nc1sc2c(c1C(=O)c1ccccc1)CCN(Cc1ccc(Cl)cc1)C2` were, in that order, 69% and 52.2%.
For `CCc1c(C)sc(N)c1C(=O)c1ccccc1` the same measures were 31.4% and 12.6%.
Consider `Nc1sc2c(c1C(=O)c1ccc(C(=O)O)cc1)CCCC2`, for which the Enhancement in test [1] came out at 28.6%.
As for `Nc1sc2c(c1C(=O)c1ccc(I)cc1)CCCC2`, on Adenosine receptor A1, the negative-log EC50 (pEC50) was 5.35. For the same molecule, the Enhancement in test [1] came to 155%. Moreover, in test [2], the Antagonism stood at 64.4%.
On to `CCc1c(C)sc(N)c1C(=O)c1cccc(Cl)c1`, for which the Enhancement in test [1] was determined as 29.9%. Moreover, in test [2], the Antagonism worked out at 22.3%.
Consider `Nc1sc2c(c1C(=O)c1ccc(Cl)cc1)CCN(Cc1ccccc1)C2`, for which the pEC50 at Adenosine receptor A1 is 4.95. Further, in test [1], the Enhancement was 132%. The same molecule registered an Antagonism in test [2] of 60.9%.
Consider `Nc1sc2c(c1C(=O)c1ccc(Cl)cc1)CCCC2` [T-62], for which the pEC50 at Adenosine receptor A1 was 5.17. Also, in test [1], the Enhancement stood at 123%. In test [2], this molecule gave an Antagonism of 39.9%.
As for `Cc1sc(N)c(C(=O)c2cccc(Cl)c2)c1C`, in test [1], the Enhancement came out at 80.3%. This molecule also came in with an Antagonism in test [2] of 18.7%.
On to `Cc1sc(N)c(C(=O)c2ccccc2)c1C`, for which the Enhancement in test [1] stood at 8%. This molecule also displayed an Antagonism in test [2] of 13.9%.
On to `Nc1sc2c(c1C(=O)c1cccc(C(F)(F)F)c1)CCCC2`, for which the pEC50 on Adenosine receptor A1 is 5.22. The Enhancement in test [1] was 122%. Also, in test [2], the Antagonism is 32.2%.
